Assay results published in ChEMBL document CHEMBL1142706, “Synthesis and evaluation of (pyridylmethylene)tetrahydronaphthalenes/-indanes and structurally modified derivatives: potent and selective inhibitors of aldosterone synthase” (J Med Chem, 2005).

Key:
[1] = target: T1, Cytochrome P450 11B2, mitochondrial (Homo sapiens, UniProt P19099); experiment: In vitro inhibition of human CYP11B2 expressed in Schizosaccharomyces pombe incubated with 100 nM of substrate deoxy-corticosterone in presence of 500 nM of compound
T1 sequence (P19099 whole entry): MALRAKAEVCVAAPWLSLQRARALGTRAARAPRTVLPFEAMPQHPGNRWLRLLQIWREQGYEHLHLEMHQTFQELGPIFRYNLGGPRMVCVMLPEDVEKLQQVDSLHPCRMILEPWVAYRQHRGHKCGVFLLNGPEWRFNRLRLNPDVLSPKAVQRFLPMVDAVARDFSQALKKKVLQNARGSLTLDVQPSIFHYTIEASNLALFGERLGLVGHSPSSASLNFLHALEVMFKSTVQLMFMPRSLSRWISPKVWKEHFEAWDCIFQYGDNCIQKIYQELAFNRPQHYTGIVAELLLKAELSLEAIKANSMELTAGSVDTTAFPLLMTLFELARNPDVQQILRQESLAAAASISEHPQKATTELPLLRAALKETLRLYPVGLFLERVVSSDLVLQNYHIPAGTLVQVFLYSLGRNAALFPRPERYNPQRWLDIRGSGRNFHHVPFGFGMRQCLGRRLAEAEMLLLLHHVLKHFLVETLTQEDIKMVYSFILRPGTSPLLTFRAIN

CYP17 = target: T2, CYP17 (Homo sapiens, UniProt P05093); experiment: In vitro inhibition of human CYP17 expressed in Escherichia coli incubated with 2.5 uM of substrate progesterone in presence of 2.5 uM of compound; details: probe progesterone
T2 sequence (P05093 whole entry): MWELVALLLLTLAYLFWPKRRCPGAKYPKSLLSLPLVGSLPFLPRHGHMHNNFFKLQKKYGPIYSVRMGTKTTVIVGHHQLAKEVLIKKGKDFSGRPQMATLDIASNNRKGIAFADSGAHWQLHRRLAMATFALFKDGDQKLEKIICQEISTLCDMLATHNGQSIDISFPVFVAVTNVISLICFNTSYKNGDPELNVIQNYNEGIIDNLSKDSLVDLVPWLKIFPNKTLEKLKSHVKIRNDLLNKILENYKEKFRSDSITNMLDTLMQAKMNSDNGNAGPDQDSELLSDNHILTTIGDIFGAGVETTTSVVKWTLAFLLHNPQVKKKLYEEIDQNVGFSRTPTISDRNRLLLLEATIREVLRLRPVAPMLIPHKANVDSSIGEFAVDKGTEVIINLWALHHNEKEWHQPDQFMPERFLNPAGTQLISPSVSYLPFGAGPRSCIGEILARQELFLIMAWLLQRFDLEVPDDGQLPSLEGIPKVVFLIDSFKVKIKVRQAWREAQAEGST

Aromatase = target: T3, Aromatase (Homo sapiens, UniProt P11511); experiment: In vitro inhibitory concentration against human placental CYP19 incubated with 500 nM of substrate androstenedione in presence of the compound
T3 sequence (P11511 whole entry): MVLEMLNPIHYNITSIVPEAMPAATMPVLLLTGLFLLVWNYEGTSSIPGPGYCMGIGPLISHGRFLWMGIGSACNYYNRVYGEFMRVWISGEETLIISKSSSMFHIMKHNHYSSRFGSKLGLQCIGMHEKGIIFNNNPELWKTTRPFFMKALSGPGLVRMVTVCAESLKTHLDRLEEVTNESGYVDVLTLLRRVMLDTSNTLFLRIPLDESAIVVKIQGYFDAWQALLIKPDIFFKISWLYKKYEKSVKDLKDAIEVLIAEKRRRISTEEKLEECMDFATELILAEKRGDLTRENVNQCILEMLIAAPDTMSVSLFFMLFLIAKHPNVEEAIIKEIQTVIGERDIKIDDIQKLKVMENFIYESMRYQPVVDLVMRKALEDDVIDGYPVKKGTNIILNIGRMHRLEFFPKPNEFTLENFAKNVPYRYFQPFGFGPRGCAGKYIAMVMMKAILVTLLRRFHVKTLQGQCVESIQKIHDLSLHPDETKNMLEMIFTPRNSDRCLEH

[2] = target: T1, Cytochrome P450 11B2, mitochondrial; experiment: In vitro inhibitory concentration against human CYP11B2 expressed in V79MZh hamster fibroblasts incubated with 100 nM of substrate deoxy-corticosterone in presence of the compound
Method in brief: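 Intact V79 MZh hamster fibroblasts expressing human CYP11B1 or CYP11B2, incubated with [4-14C]-11-deoxycorticosterone (100 nM) and inhibitor at no fewer than three concentrations to give IC50. Stopped with ethyl acetate, shaken, centrifuged (10 000g, 2 min); steroids in organic phase analysed by HPTLC/phosphoimager. Mean of four determinations, standard deviation less than 5%.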

Homo sapiens = species on record: Homo sapiens; experiment: In vitro IC50 ratio against human CYP11B1 to that of human CYP11B2
Method in brief: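 IC50 ratio from V79 MZh hamster fibroblasts expressing human CYP11B1 or CYP11B2, each incubated with [4-14C]-11-deoxycorticosterone (100 nM) and inhibitor at no fewer than three concentrations; steroids extracted into ethyl acetate and quantified by HPTLC with phosphoimaging.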

| SMILES | inhibition at 0.5 µM [1] | inhibition at 2.5 µM (CYP17) | IC50 (Aromatase) | IC50 [2] | Selectivity ratio (Homo sapiens) |
| --- | --- | --- | --- | --- | --- |
| COc1ccc2c(c1)/C(=C/c1cccnc1)CC2 | 29% | 5% | 6360 nM |  |  |
| COc1ccc2c(c1)/C(=C/c1ccncc1)CC2 | 26% |  |  | 3 nM |  |
| Cc1cccc2c1CC/C2=C/c1cccnc1 | 12% | 16% | 12600 nM |  |  |
| Cc1ccc2c(c1)/C(=C\c1cccnc1)CC2 | 43% | 2% | 4600 nM |  |  |
| Clc1cccc2c1CC/C2=C\c1cccnc1 |  | 14% |  | 9 nM | 33.8 |
| C(=C1c2ccccc2-c2ccccc21)c1ccncc1 | 6% |  | 2740 nM | 5 nM |  |
| C(=C1\CCCc2ccccc21)/c1cccnc1 |  | 24% |  |  | 10.1 |
| C(=C1c2ccccc2-c2ccccc21)c1cccnc1 | 0% |  | 4810 nM | 6 nM |  |
| COc1ccc2c(c1)CCC/C2=C/c1cccnc1 |  | 17% |  |  | 0.2 |
| C(=C(c1ccccc1)c1ccccc1)c1cccnc1 | 5% |  | 3630 nM | 9 nM |  |
| Clc1ccc2c(c1)CC/C2=C/c1ccncc1 | 37% |  | 1990 nM | 301 nM |  |
| Brc1ccc2c(c1)CC/C2=C\c1cccnc1 |  | 16% |  |  | 52.4 |
| CC1C/C(=C\c2cccnc2)c2ccccc21 (stereo not drawn) | 47% |  | 3680 nM |  |  |
| COc1ccc2c(c1)CC/C2=C/c1cncs1 | 17% |  | 4830 nM | 5 nM |  |
| COc1ccc2c(c1)CC/C2=C\c1ccncc1 | 11% |  |  | 59 nM |  |
| Clc1ccc2c(c1)CC/C2=C\c1cccnc1 |  | 26% |  |  | 56.6 |
| COc1ccc2c(c1)CCC/C2=C\c1ccncc1 | 31% |  | 800 nM | 22 nM |  |
| C(=C1/CC(c2ccccc2)c2ccccc21)/c1cccnc1 (stereo not drawn) | 0% |  | 4060 nM | 3 nM |  |
| Fc1ccc2c(c1)CC/C2=C/c1ccnc2ccccc12 | 0% |  | > 36000 nM | 14 nM |  |
| C(=C1/CCc2ccccc21)/c1ccncc1 |  |  |  | 8 nM |  |
| Fc1ccc2c(c1)CC/C2=C/c1cccc2ncccc12 | 0% |  | > 36000 nM | 31 nM |  |
| COc1ccc2c(c1)CCC/C2=C/c1ccncc1 | 36% |  | 1010 nM | 56 nM |  |
| Fc1cccc2c1CC/C2=C\c1cccnc1 |  | 42% |  |  | 36.9 |
| COc1ccc2c(c1)CC/C2=C/c1ccncc1 | 13% |  |  | 55 nM |  |

| SMILES | inhibition at 0.5 µM [1] | inhibition at 2.5 µM (CYP17) | IC50 (Aromatase) | IC50 [2] | Selectivity ratio (Homo sapiens) |
| --- | --- | --- | --- | --- | --- |
| Brc1ccc2c(c1)CC/C2=C/c1cccnc1 |  | 24% |  |  | 1.9 |
| Fc1ccc2c(c1)CC/C2=C/c1cccnc1 |  | 16% |  | 11 nM | 11.4 |
| C(=C(c1ccccc1)c1ccccc1)c1ccncc1 | 32% |  | 100 nM | 22 nM |  |
| CCOc1ccc2c(c1)CC/C2=C/c1cccnc1 |  | 6% |  |  | 10.9 |
| CCOc1ccc2c(c1)CC/C2=C\c1cccnc1 |  | 13% |  |  | 30 |
| COc1ccc2c(c1)CC/C2=C\c1cncs1 | 18% |  | 4330 nM | 17 nM |  |
| Cc1ccc2c(c1)/C(=C\c1ccncc1)CC2 | 46% |  | 1710 nM | 8 nM |  |
| COc1ccc2c(c1)CCC/C2=C\c1cccnc1 |  | 20% |  |  | 15.8 |
| Fc1ccc2c(c1)CC/C2=C\c1cccnc1 |  | 17% |  | 7 nM | 44.4 |
| Fc1ccc2c(c1)CC/C2=C\c1ccnc2ccccc12 | 0% |  | > 36000 nM | 20 nM |  |
| COc1cc2c(cc1OC)/C(=C/c1ccncc1)CCC2 | 29% |  | 90 nM | 11 nM |  |
| Fc1ccc2c(c1)CC/C2=C\c1cccc2ncccc12 | 0% |  | > 36000 nM | 14 nM |  |
| N#Cc1ccc(C2CCCc3cncn32)cc1 (stereo not drawn) [FADROZOLE] |  | 5% |  |  |  |
| Fc1ccc2c(c1)CC/C2=C/c1cncnc1 | 14% |  | 790 nM |  |  |
| COc1ccc2c(c1)CC/C2=C/c1cccnc1 |  | 49% |  | 26 nM | 30.4 |
| C(=C1/CCCc2ccccc21)/c1cccnc1 |  | 9% |  | 22 nM | 32.5 |
| COc1cccc2c1/C(=C/c1cccnc1)CC2 |  | 5% |  |  | 35.4 |
| COc1ccc2c(c1)/C(=C\c1ccncc1)CC2 | 24% |  |  | 26 nM |  |
| Clc1ccc2c(c1)CC/C2=C/c1cccnc1 |  | 28% |  |  | 3.7 |
| Cc1ccc2c(c1)/C(=C/c1ccncc1)CC2 | 41% |  | 1280 nM | 4 nM |  |
| Clc1cccc2c1CC/C2=C/c1cccnc1 |  | 32% |  | 31 nM | 21.1 |
| Cc1cccc2c1CC/C2=C\c1cccnc1 |  | 40% |  |  | 7.1 |
| COc1ccc2c(c1)CC/C2=C\c1cccnc1 |  | 36% |  |  | 42.6 |
